# A selection: hits, their analogues and other compounds. The true share with any hit is near 3.8%.
# hERG rescue – hERG (human) protection from proarrhythmic block. AID 1511. 310,000 tested, 0.51% active. Q12809. activation (rescue from dofetilide block), less the hit threshold, % at 10 µM. CHO-hERG, FluxOR thallium flux, dofetilide IC70 present;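 active = activation above the mean of controls blocked by dofetilide plus 5 SD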;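 note: thallium influx through hERG after potassium depolarization seen as dye fluorescence rise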
# Target sequence (Q12809 whole entry, looked up): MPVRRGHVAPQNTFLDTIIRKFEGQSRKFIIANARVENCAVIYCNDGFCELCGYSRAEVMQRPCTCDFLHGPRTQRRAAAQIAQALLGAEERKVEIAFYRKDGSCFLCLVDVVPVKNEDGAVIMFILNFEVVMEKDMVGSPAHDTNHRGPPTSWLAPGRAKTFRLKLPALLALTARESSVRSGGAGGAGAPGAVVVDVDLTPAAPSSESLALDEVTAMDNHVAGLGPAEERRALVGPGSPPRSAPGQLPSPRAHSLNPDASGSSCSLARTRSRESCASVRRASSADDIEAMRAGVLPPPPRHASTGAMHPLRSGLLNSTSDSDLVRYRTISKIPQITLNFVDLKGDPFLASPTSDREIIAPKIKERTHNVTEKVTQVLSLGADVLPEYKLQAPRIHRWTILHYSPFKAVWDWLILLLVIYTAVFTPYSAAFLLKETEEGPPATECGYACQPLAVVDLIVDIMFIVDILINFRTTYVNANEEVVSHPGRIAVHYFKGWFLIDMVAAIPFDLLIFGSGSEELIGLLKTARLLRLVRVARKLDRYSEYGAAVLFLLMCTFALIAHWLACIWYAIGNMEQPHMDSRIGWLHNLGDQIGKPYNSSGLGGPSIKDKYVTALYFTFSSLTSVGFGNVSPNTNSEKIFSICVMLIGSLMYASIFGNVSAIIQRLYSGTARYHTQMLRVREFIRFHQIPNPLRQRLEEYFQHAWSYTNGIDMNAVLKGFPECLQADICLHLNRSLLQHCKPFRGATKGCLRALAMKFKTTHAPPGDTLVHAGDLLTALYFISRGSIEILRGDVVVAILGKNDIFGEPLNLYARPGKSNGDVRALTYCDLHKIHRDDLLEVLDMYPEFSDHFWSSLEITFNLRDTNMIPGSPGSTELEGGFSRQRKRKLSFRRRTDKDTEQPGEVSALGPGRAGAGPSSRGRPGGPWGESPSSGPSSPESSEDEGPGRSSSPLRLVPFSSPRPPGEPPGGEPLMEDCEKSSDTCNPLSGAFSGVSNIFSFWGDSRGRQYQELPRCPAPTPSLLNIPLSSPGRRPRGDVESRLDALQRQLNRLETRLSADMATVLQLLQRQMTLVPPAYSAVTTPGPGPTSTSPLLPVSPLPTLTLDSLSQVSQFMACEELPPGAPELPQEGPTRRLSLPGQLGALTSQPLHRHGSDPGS
# KCNQ1 act – potentiators or activators of human KCNQ1 potassium channel. P51787. CHO-K1 KCNQ1, thallium flux FluxOR fluorescence; stronger effect = higher value. B-score at 10 µM. 310,000 tested, 0.35% active. AID 2648;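 active = fluorescence ratio B-score, a plate-corrected score, at least three library SD, with initial intensity B-score within 5 SD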
#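 Assay system: stable KCNQ1 CHO-K1 line; medium: assay buffer, equal DMSO in all wells; timing: 90 min dye loading and 20 min compound exposure, both at room temperature; technique: kinetic FluxOR thallium fluorescence, 10-s 1-Hz baseline, 110-s post-stimulus read; read-out basis: B score of baseline-normalized fluorescence ratio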
# KCNQ1 block – inhibitors of human KCNQ1 potassium channel; P51787; CHO-K1 KCNQ1, FluxOR thallium flux fluorescence; stronger effect = higher value; B-score at 10 µM; 310,000 tested, 1.3% active; AID 2642;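 active = compounds whose thallium flux B-score, printed positive for inhibition, exceeds three library SD while starting fluorescence stays within three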;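 note: channel opened by potassium depolarization with thallium stimulus after 20 min compound exposure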
# KCNK9 inh – human KCNK9 channel inhibition; Q9NPC2; HEK293 KCNK9, FluxOR thallium flux fluorescence; stronger effect = lower value; B-score at 10 µM; 310,000 tested, 1.2% active; AID 488922;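 active = ratio B-score over 3 SD below the library mean, with starting fluorescence within 5 SD of its mean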;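 note: negative B-score means less thallium flux so channel inhibition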
# Kir21 block – Kir2.1 (mouse) channel inhibition; P35561; HEK293-Kir2.1, FluxOR thallium flux fluorescence; stronger effect = lower value; B-score at 10 µM; 310,000 tested, 0.85% active; AID 1672;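 active = fluorescence ratio B-score at or below minus 3 SD of library scores, with starting-brightness B-score within 2 SD, cut at about -4.2 in these data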;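 note: channel flux triggered by added potassium and thallium sulfate stimulus; B-score of peak minus minimum fluorescence over baseline after thallium stimulus; more negative B-score means stronger Kir2.1 block with less thallium influx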
# KCNK3 inh – human KCNK3 channel inhibition, primary screen | O14649 | CHO-KCNK3 thallium flux, FluxOR fluorescence; stronger effect = lower value | B-score at 10 µM | 340,000 tested, 0.84% active | AID 602410;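 active = B-score under library mean minus 4 SD, starting fluorescence ratio at most library mean plus 5 SD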;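 note: more negative B-score means stronger inhibition of thallium flux through KCNK3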
# Hits are given with their value; i = inactive; nt = not tested or not shown.
SMILES,hERG rescue,KCNQ1 act,KCNQ1 block,KCNK9 inh,Kir21 block,KCNK3 inh
O=C1CCc2cc(S(=O)(=O)N3CCN(c4ccc(F)cc4)CC3)cc3c2N1CC3,i,i,i,i,i,i
COC(=O)C1=C(C(=O)OC)[C@@H]2N(Cc3ccccc3)c3ccccc3[C@@]23C[C@@H](C(=O)OC)N(C(=O)C2CCC2)C3=N1,i,i,i,-7.7,i,nt
Cc1c(C(=O)NCC2CCCO2)oc2ccc(S(=O)(=O)N3CCCC3)cc12 (stereo not drawn),i,i,i,i,i,i
Cc1cc(C)c(CSc2nnnn2-c2ccc(C(=O)O)cc2)c(C)c1,i,i,i,i,i,i
CN(C)C(=O)c1c2c(nc3ccccc13)CCCC2,8.1,i,i,i,i,i
O=C(CSc1nc(=O)n2ccccc2n1)NCc1ccccc1,i,8,i,i,i,i
Oc1ccc(-c2csc(-c3ccccc3)n2)cc1O,i,i,i,i,i,i
COc1ccc(N=Nc2nc(-c3ccccc3)c(-c3ccccc3)[nH]2)cc1,i,i,6,i,i,i
Cc1sc2ncnc(N3CCC(C(=O)Nc4ccc(Cl)c(Cl)c4)CC3)c2c1C,nt,nt,nt,nt,nt,-10.2
Cc1cccc(N2C(=O)CS/C2=N\NC(=O)c2ccc(Br)cc2)c1C,5.6,i,i,i,i,i
O=C(Nc1ccc(F)cc1)c1ccc2snnc2c1,i,i,i,i,i,i
C[C@H](NC(=O)[C@H]1N2C(=O)c3ccccc3C2SC1(C)C)C(=O)N1CCC[C@H]1CO (stereo partly drawn),i,i,i,i,i,i
CC1CCC/C=C/C(=O)c2c(O)cc(O)cc2CC(=O)O1 (stereo not drawn),i,i,7,i,i,i
COc1ccccc1OCCCOc1ccc(C)cc1Br,i,i,i,i,i,i
CC1(NC(=O)CCNC(=O)c2ccc(C(C)(C)C)cc2)CCS(=O)(=O)C1 (stereo not drawn),nt,nt,nt,nt,nt,i
Cn1c(CNC(=O)c2ccccc2F)nnc1SCC(=O)Nc1nncs1,i,i,i,i,i,i
CCCOc1ccc(NC(=O)CC2C(=O)N(Cc3ccccc3)C(=S)N2Cc2cccs2)cc1 (stereo not drawn),i,i,6,i,i,i
COc1ccc(CNC(=O)C2CCN(S(=O)(=O)N3CCCCC3)CC2)c(OC)c1,i,i,i,i,i,i
O=C(COC(=O)c1ccc(S(=O)(=O)N2CCCCC2)cc1)Nc1ccccc1,nt,nt,nt,nt,nt,i
CCSc1nnc(-c2ccc(C)cc2)c2ccccc12,i,i,i,-7,i,i
O=C(Cc1cccc2ccccc12)Nc1ccccc1,i,i,i,i,i,i
Cn1c(CNC(=O)c2ccccc2F)nnc1SCc1nc2ccccc2c(=O)[nH]1,6.8,i,i,i,i,nt
O=S(=O)(CCSc1ccccn1)c1nc2ccccc2s1,i,i,6,i,i,i
CC(C)N(C(=O)c1ccc2nc(-c3ccccc3)c(-c3ccccc3)nc2c1)C(C)C,i,i,i,i,i,i
Cc1ccsc1C(=O)N(c1nc2ccccc2s1)c1c(C)cccc1C,i,i,i,i,i,i
SMILES,hERG rescue,KCNQ1 act,KCNQ1 block,KCNK9 inh,Kir21 block,KCNK3 inh
O=S(=O)(Nc1nc(-c2ccccc2)cs1)c1cc(Cl)ccc1Cl,i,i,6,i,i,i
Cn1c(=O)c2c(nc(Sc3ncnn3CC(=O)N3CCOCC3)n2C)n(C)c1=O,i,i,i,i,i,i
COc1ccccc1C(=O)N/C(=C/c1ccco1)C(=O)Nc1cccc(C(=O)O)c1,i,i,i,i,i,i
Cc1noc(C)c1S(=O)(=O)NCc1cccc(Cl)c1,nt,nt,nt,nt,nt,-11.2
O=c1ccn([C@@H]2O[C@H](CNCC3=Cc4cc(O)ccc4OC3)[C@@H](O)[C@H]2O)c(=O)[nH]1,nt,nt,nt,nt,nt,i
CC(NC(=O)Cn1cc2c(n1)CCCCC2)c1ccccc1 (stereo not drawn),i,i,i,i,i,i
CCOCCc1c(O)nc(SC)[nH]c1=O,i,8,i,i,i,i
